In brackets after ≈: the same amount, converted by molar mass.
Experiments:
[1] = Activity of Beta-lactamase GES-1 E104, G170 mutant
Summary of the method: (§1)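 Purified GES enzymes, released by mild sonication in 20 mM Tris pH 8.0, then Q-Sepharose and S-Sepharose chromatography, >95% pure by SDS-PAGE, in 50 mM KPi pH 7.6. Protein measured by Bradford. β-Lactam substrates hydrolysed at various concentrations, 25°C, in 50 mM NaCl, 50 mM MOPS pH 7.0.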

[2] = Activity of Beta-lactamase GES-7 K104, G170 mutant; summary of the method: as §1
[3] = Activity of Beta-lactamase GES-2 E104, N170 mutant; summary of the method: as §1
[4] = Activity of Beta-lactamase GES-5 E104, S170 mutant; summary of the method: as §1
[5] = Activity of Beta-lactamase GES-6 K104, S170 mutant; summary of the method: as §1
[6] = Activity of Beta-lactamase GES-13 K104, N170 mutant; summary of the method: as §1
[7] = Ratio of Kcat to Km for Beta-lactamase GES-1 E104, G170 mutant; summary of the method: as §1
[8] = Ratio of Kcat to Km for Beta-lactamase GES-7 K104, G170 mutant; summary of the method: as §1
[9] = Ratio of Kcat to Km for Beta-lactamase GES-2 E104, N170 mutant; summary of the method: as §1
[10] = Ratio of Kcat to Km for Beta-lactamase GES-5 E104, S170 mutant; summary of the method: as §1
[11] = Ratio of Kcat to Km for Beta-lactamase GES-6 K104, S170 mutant; summary of the method: as §1
[12] = Ratio of Kcat to Km for Beta-lactamase GES-13 K104, N170 mutant; summary of the method: as §1
Escherichia coli [13] = assay: Antimicrobial activity against Escherichia coli DH5[alpha] transformed with pAC-ges1 plasmid encoding Beta-lactamase GES-1 E104, G170 mutant by Etest method; type: functional
Escherichia coli [14] = assay: Antimicrobial activity against Escherichia coli DH5[alpha] transformed with pAC-ges1 plasmid encoding Beta-lactamase GES-7 K104, G170 mutant by Etest method; type: functional
Escherichia coli [15] = assay: Antimicrobial activity against Escherichia coli DH5[alpha] transformed with pAC-ges1 plasmid encoding Beta-lactamase GES-2 E104, N170 mutant by Etest method; type: functional
Escherichia coli [16] = assay: Antimicrobial activity against Escherichia coli DH5[alpha] transformed with pAC-ges1 plasmid encoding Beta-lactamase GES-6 K104, S170 mutant by Etest method; type: functional
Escherichia coli [17] = assay: Antimicrobial activity against Escherichia coli DH5[alpha] transformed with pAC-ges1 plasmid encoding Beta-lactamase GES-13 K104, N170 mutant by Etest method; type: functional
Escherichia coli [18] = assay: Antimicrobial activity against Escherichia coli DH5[alpha] by Etest method; type: functional
Escherichia coli [19] = assay: Antimicrobial activity against Escherichia coli DH5[alpha] transformed with pAC-ges1 plasmid encoding Beta-lactamase GES-5 E104, S170 mutant by Etest method; type: functional
[20] = Inhibition of Beta-lactamase GES-1 E104, G170 mutant preincubated for 5 mins before substrate addition using cephalothin substrate by spectrophotometry
[21] = Inhibition of Beta-lactamase GES-7 K104, G170 mutant preincubated for 5 mins before substrate addition using cephalothin substrate by spectrophotometry
[22] = Inhibition of Beta-lactamase GES-2 E104, N170 mutant preincubated for 5 mins before substrate addition using cephalothin substrate by spectrophotometry
[23] = Inhibition of Beta-lactamase GES-5 E104, S170 mutant preincubated for 5 mins before substrate addition using cephalothin substrate by spectrophotometry
[24] = Inhibition of Beta-lactamase GES-6 K104, S170 mutant preincubated for 5 mins before substrate addition using cephalothin substrate by spectrophotometry
[25] = Inhibition of Beta-lactamase GES-13 K104, N170 mutant preincubated for 5 mins before substrate addition using cephalothin substrate by spectrophotometry
Escherichia coli [26] = assay: Antimicrobial activity against Escherichia coli DH5[alpha] transformed with pAC-ges1 plasmid encoding Beta-lactamase GES-1 E104, G170 mutant in presence of at 2 ug/ml clavulanic acid by Etest method; type: functional
Escherichia coli [27] = assay: Antimicrobial activity against Escherichia coli DH5[alpha] transformed with pAC-ges1 plasmid encoding Beta-lactamase GES-7 K104, G170 mutant in presence of at 2 ug/ml clavulanic acid by Etest method; type: functional
Escherichia coli [28] = assay: Antimicrobial activity against Escherichia coli DH5[alpha] transformed with pAC-ges1 plasmid encoding Beta-lactamase GES-2 E104, N170 mutant in presence of at 2 ug/ml clavulanic acid by Etest method; type: functional
Summary of the method: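 MIC read by Etest per the manufacturer's instructions. Host was E. coli DH5α carrying the bla_GES gene cloned into the chloramphenicol- and tetracycline-resistant vector pACYC184, with the high-copy plasmid pBC-ges1 as the gene source. The inhibitor was held at a fixed 2 μg/ml.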

Escherichia coli [29] = assay: Antimicrobial activity against Escherichia coli DH5[alpha] transformed with pAC-ges1 plasmid encoding Beta-lactamase GES-5 E104, S170 mutant in presence of at 2 ug/ml clavulanic acid by Etest method; type: functional
Escherichia coli [30] = assay: Antimicrobial activity against Escherichia coli DH5[alpha] transformed with pAC-ges1 plasmid encoding Beta-lactamase GES-6 K104, S170 mutant in presence of at 2 ug/ml clavulanic acid by Etest method; type: functional
Escherichia coli [31] = assay: Antimicrobial activity against Escherichia coli DH5[alpha] transformed with pAC-ges1 plasmid encoding Beta-lactamase GES-13 K104, N170 mutant in presence of at 2 ug/ml clavulanic acid by Etest method; type: functional
Escherichia coli [32] = assay: Antimicrobial activity against Escherichia coli DH5[alpha] in presence of at 2 ug/ml clavulanic acid by Etest method; type: functional

CC(C)(O/N=C(\C(=O)N[C@@H]1C(=O)N2C(C(=O)[O-])=C(C[n+]3ccccc3)CS[C@H]12)c1csc(N)n1)C(=O)O [CEFTAZIDIME]
Km [1]: 137 µM | kcat [1]: 10.5 s⁻¹ | Km [2]: 69.2 µM | kcat [2]: 132 s⁻¹ | Km [3]: 98.2 µM | kcat [3]: 0.21 s⁻¹ | Km [4]: 135 µM | kcat [4]: 0.24 s⁻¹ | Km [5]: 149 µM | kcat [5]: 9.3 s⁻¹ | Km [6]: 229 µM | kcat [6]: 30.4 s⁻¹ | kcat/Km [7]: 77000 M⁻¹ s⁻¹ | kcat/Km [8]: 1.9e+06 M⁻¹ s⁻¹ | kcat/Km [9]: 2000 M⁻¹ s⁻¹ | kcat/Km [10]: 2000 M⁻¹ s⁻¹ | kcat/Km [11]: 63000 M⁻¹ s⁻¹ | kcat/Km [12]: 130000 M⁻¹ s⁻¹ | MIC (Escherichia coli [13]): 8 µg/mL (≈ 14.6 µM) | MIC (Escherichia coli [14]): > 256 µg/mL | MIC (Escherichia coli [15]): 0.5 µg/mL (≈ 0.915 µM) | MIC (Escherichia coli [16]): 4 µg/mL (≈ 7.32 µM) | MIC (Escherichia coli [17]): 32 µg/mL (≈ 58.5 µM) | MIC (Escherichia coli [18]): 0.12 µg/mL (≈ 0.22 µM) | MIC (Escherichia coli [19]): 0.75 µg/mL (≈ 1.37 µM)

O=C(O)[C@H]1/C(=C/CO)O[C@@H]2CC(=O)N21 [CLAVULANIC ACID]
IC50 [20]: 100 nM | IC50 [21]: 800 nM | IC50 [22]: 80 nM | IC50 [23]: 500 nM | IC50 [24]: 1700 nM | IC50 [25]: 90 nM

C[C@@H](O)[C@H]1C(=O)N2C(C(=O)O)=C(SCCNC=N)C[C@H]12 [IMIPENEM ANHYDROUS]
Km [1]: 1.2 µM | kcat [1]: 0.006 s⁻¹ | Km [3]: 0.87 µM | kcat [3]: 0.016 s⁻¹ | Km [4]: 1.27 µM | kcat [4]: 0.332 s⁻¹ | Km [5]: 3.92 µM | kcat [5]: 0.166 s⁻¹ | Km [6]: 3.1 µM | kcat [6]: 0.009 s⁻¹ | kcat/Km [7]: 5000 M⁻¹ s⁻¹ | kcat/Km [9]: 20000 M⁻¹ s⁻¹ | kcat/Km [10]: 260000 M⁻¹ s⁻¹ | kcat/Km [11]: 42000 M⁻¹ s⁻¹ | kcat/Km [12]: 3000 M⁻¹ s⁻¹ | MIC (Escherichia coli [13]): 0.25 µg/mL (≈ 0.835 µM) | MIC (Escherichia coli [14]): 0.125 µg/mL (≈ 0.418 µM) | MIC (Escherichia coli [15]): 0.5 µg/mL (≈ 1.67 µM) | MIC (Escherichia coli [16]): 0.5 µg/mL (≈ 1.67 µM) | MIC (Escherichia coli [17]): 0.25 µg/mL (≈ 0.835 µM) | MIC (Escherichia coli [18]): 0.064 µg/mL (≈ 0.214 µM) | MIC (Escherichia coli [19]): 1.5 µg/mL (≈ 5.01 µM)

C[C@@H](O)[C@H]1C(=O)N2C(C(=O)O)=C(S[C@@H]3CN[C@H](C(=O)N(C)C)C3)[C@H](C)[C@H]12 [MEROPENEM]
MIC (Escherichia coli [13]): 0.016 µg/mL (≈ 0.0417 µM) | MIC (Escherichia coli [14]): 0.016 µg/mL (≈ 0.0417 µM) | MIC (Escherichia coli [15]): 0.032 µg/mL (≈ 0.0834 µM) | MIC (Escherichia coli [16]): 0.047 µg/mL (≈ 0.123 µM) | MIC (Escherichia coli [17]): 0.023 µg/mL (≈ 0.06 µM) | MIC (Escherichia coli [18]): 0.008 µg/mL (≈ 0.0209 µM) | MIC (Escherichia coli [19]): 0.094 µg/mL (≈ 0.245 µM)

CC1(C)[C@H](C(=O)O)N2C(=O)C[C@H]2S1(=O)=O [SULBACTAM]
IC50 [20]: 1500 nM | IC50 [22]: 500 nM | IC50 [23]: 4500 nM | IC50 [24]: 8000 nM | IC50 [25]: 300 nM

C[C@]1(Cn2ccnn2)[C@H](C(=O)O)N2C(=O)C[C@H]2S1(=O)=O [TAZOBACTAM]
IC50 [20]: 30 nM | IC50 [21]: 60 nM | IC50 [22]: 30 nM | IC50 [23]: 500 nM | IC50 [24]: 500 nM | IC50 [25]: 40 nM

CC1(C)S[C@@H]2[C@H](NC(=O)[C@H](C(=O)O)c3ccsc3)C(=O)N2[C@H]1C(=O)O [TICARCILLIN]
MIC (Escherichia coli [13]): > 256 µg/mL | MIC (Escherichia coli [14]): > 256 µg/mL | MIC (Escherichia coli [15]): > 256 µg/mL | MIC (Escherichia coli [16]): > 256 µg/mL | MIC (Escherichia coli [17]): > 256 µg/mL | MIC (Escherichia coli [18]): 4 µg/mL (≈ 10.4 µM) | MIC (Escherichia coli [19]): > 256 µg/mL | MIC (Escherichia coli [26]): 6 µg/mL | MIC (Escherichia coli [27]): > 256 µg/mL | MIC (Escherichia coli [28]): 1.5 µg/mL | MIC (Escherichia coli [29]): 16 µg/mL | MIC (Escherichia coli [30]): > 256 µg/mL | MIC (Escherichia coli [31]): 8 µg/mL | MIC (Escherichia coli [32]): 4 µg/mL

Reference: ChEMBL document CHEMBL1687781, “Comparative biochemical and computational study of the role of naturally occurring mutations at Ambler positions 104 and 170 in GES β-lactamases” (Antimicrob Agents Chemother, 2010)
